{"data": "Measurements pooled from the literature"}
{"SMILES": "O=C(O)CNC(=O)CO/N=c1\\cc2n(-c3ccc(Cl)cc3)c3ccccc3nc-2cc1Nc1ccc(Cl)cc1", "tested on": "Neisseria gonorrhoeae", "test": "microbial growth", "system": "ATCC49226", "measurement": "MIC", "value": "1.88 µM"}
{"SMILES": "CCOc1ccc2c(C)c(CC)c(=O)oc2c1C", "tested on": "MDA-MB-231", "test": "cell growth or viability, MTT", "conditions": "250 µg/mL", "measurement": "viability", "value": "32.3%"}
{"SMILES": "C[C@@H]1CC[C@@H]([C@@](O)(CNCc2ccccc2)COCc2ccccc2)[C@H](OCc2ccccc2)C1", "tested on": "MDA-MB-231", "test": "cell growth or viability, MTT", "conditions": "10 µM, 72 h", "measurement": "inhibition", "value": "95.5%"}
{"SMILES": "Cc1c(Cc2ccccc2)c(=O)oc2c(C)c(OCC(=O)NN=Cc3ccco3)ccc12", "tested on": "MDA-MB-231", "test": "cell growth or viability, MTT", "conditions": "500 µg/mL", "measurement": "viability", "value": "1.17%"}
{"SMILES": "C[C@@H]1CC[C@@H]([C@](O)(CNCc2ccccc2)COCc2ccc(F)cc2)[C@H](OCc2ccc(F)cc2)C1", "tested on": "MDA-MB-231", "test": "cell growth or viability, MTT", "conditions": "10 µM, 72 h", "measurement": "inhibition", "value": "93.8%"}
{"SMILES": "O=C(CO/N=c1\\cc2n(-c3ccc(Cl)cc3)c3ccccc3nc-2cc1Nc1ccc(Cl)cc1)NCc1ccc2c(c1)CCO2", "tested on": "Neisseria gonorrhoeae", "test": "microbial growth", "system": "ATCC49226", "measurement": "MIC", "value": "15 µM"}
{"SMILES": "Cc1c(Cc2ccccc2)c(=O)oc2c(C)c(OCC(=O)NN=Cc3ccccc3)ccc12", "tested on": "MDA-MB-231", "test": "cell growth or viability, MTT", "conditions": "1000 µg/mL", "measurement": "viability", "value": "3.55%"}
{"SMILES": "COC1=CC(=O)c2ccccc2C1=O", "tested on": "Lodderomyces parapsilosis", "test": "microbial growth, broth dilution", "system": "ATCC22019", "conditions": "24 h", "measurement": "MIC", "value": "6.25 µg/mL"}
{"SMILES": "Cc1c(Cc2ccccc2)c(=O)oc2c(C)c(OCC(=O)NN=Cc3ccc([N+](=O)[O-])cc3)ccc12", "tested on": "MDA-MB-231", "test": "cell growth or viability, MTT", "conditions": "1000 µg/mL", "measurement": "viability", "value": "11.2%"}
{"SMILES": "CC(C)/N=c1\\cc2n(-c3ccc(Cl)cc3)c3ccccc3nc-2cc1Nc1ccc(Cl)cc1", "tested on": "Neisseria gonorrhoeae", "test": "microbial growth", "system": "ATCC49226", "measurement": "MIC", "value": "0.94 µM"}
{"SMILES": "CC(C)C[C@@H]1NC(=O)[C@@H](N(C)C(=O)[C@H](CC2CCC2)NC(=O)[C@@H]2C[C@@H](F)CN2C(=O)C2(C(F)(F)F)CC(F)(F)C2)CCCCNC(=O)C2(CC2)NC(=O)[C@H](Cc2cc(Cl)ccc2Cl)N(C)C1=O", "tested on": "NCI-H526", "test": "cell growth or viability, MTT", "conditions": "5 days", "measurement": "GI50", "value": "240 nM"}
{"SMILES": "C[C@@H]1[C@H](O)[C@@H](C)/C=C/C=C/C=C/C=C/C=C/C=C/C=C/[C@H](O[C@@H]2O[C@H](C)[C@@H](O)[C@H](N)[C@@H]2O)C[C@@H]2O[C@](O)(C[C@@H](O)C[C@@H](O)[C@H](O)CC[C@@H](O)C[C@@H](O)CC(=O)O[C@H]1C)C[C@H](O)[C@H]2C(=O)O", "tested on": "Lodderomyces parapsilosis", "test": "microbial growth, broth dilution", "system": "ATCC22019", "conditions": "24 h", "measurement": "MIC", "value": "2 µg/mL"}
